Screening results deposited in PubChem BioAssay by several laboratories.
SF-1 act: activates the human nuclear receptor SF-1 | CHO-K1 Gal4-SF-1 LBD luciferase reporter; % increase over DMSO SF-1-specific signal | 1.9% of 65,000 active | AID 522 | activation, % at 10 µM;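 active = activation above the mean activation of all tested compounds plus 3 SD, cut at about 50% in these data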
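Compound – one dose, 10 µM compound, 1% DMSO · Test system – transient Gal4-SF-1 LBD reporter, CHO-K1 · Input – 4,000 cells in each well · Read-out basis – percent activation relative to DMSO median and mock-transfected background · Replicates – single measurement per compound · Technique – steady-glow luciferase luminescence, read after 15 min reagent incubation · Timing – 20 h compound treatment, 37 °C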
JNK3 inh: JNK3 (human) kinase inhibition; P53779; purified JNK3 kinase activity, HTS; inhibition, % at 8 µM; 0.61% of 60,000 active; in the data active = inhibition above about 17%
Target sequence (P53779 whole entry, looked up): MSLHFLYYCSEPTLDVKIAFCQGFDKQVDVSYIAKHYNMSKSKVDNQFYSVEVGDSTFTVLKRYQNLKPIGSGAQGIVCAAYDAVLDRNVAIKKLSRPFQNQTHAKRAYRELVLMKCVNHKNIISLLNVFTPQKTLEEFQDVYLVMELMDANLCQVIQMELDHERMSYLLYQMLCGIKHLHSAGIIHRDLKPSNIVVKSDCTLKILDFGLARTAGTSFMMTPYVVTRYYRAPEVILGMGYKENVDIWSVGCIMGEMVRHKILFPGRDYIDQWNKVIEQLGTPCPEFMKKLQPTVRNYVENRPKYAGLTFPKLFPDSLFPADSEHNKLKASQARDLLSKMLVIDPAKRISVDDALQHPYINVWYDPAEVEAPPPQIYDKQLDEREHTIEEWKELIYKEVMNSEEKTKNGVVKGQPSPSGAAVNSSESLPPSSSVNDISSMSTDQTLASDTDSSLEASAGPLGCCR
ROCK2 inh: blocks human Rho kinase 2 activity. O75116. purified ROCK2, Kinase-Glo ATP depletion luminescence. inhibition, % at 6 µM. 0.35% of 60,000 active. AID 604;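 active = inhibition above the screen-wide mean inhibition plus 3 SD, cut at about 18% in these data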
mHtt clearance: compounds clearing mutant huntingtin protein; HeLa Exon1htt(103Q)mCFP, aggregate imaging; zero = plate's median compound well; inhibition, % at 1.5 µM; 0.42% of 47,000 active;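 active = inhibition of aggregate fluorescence above about 70%, also judged a hit by eye on the cell image, limit read from the data, passing the limit was not always enough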;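 note: cells exposed to compound for three days before fixation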
PKA kinase inh: blocks human protein kinase A activity | 0.1% of 65,000 active | AID 524 | inhibition, % at 6 µM | PKA Kemptide phosphorylation, Kinase-Glo ATP luminescence;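 active = inhibition above the screen-wide mean inhibition plus 3 SD, cut at about 21% in these data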
RORA act: activators of human nuclear receptor RORA; CHO-K1 Gal4-RORA LBD luciferase reporter, luminescence; percent increase over mock-subtracted basal signal; activation, % at 10 µM; 1.5% of 65,000 active; AID 560;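 active = activation above the mean of all tested compounds plus 3 SD, cut at about 49% in these data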
Of the large screens only hits and unclear results are named; the others gave an inactive call. Only some compounds are listed: those with a hit (about 2.9% of all), similar ones and a draw of the others.

COC(=O)c1ccc(NC(=O)Cc2ccccc2)cc1	SF-1 act 71
COC(=O)Nc1ccc(Oc2ccccc2)cc1	none (no result: mHtt clearance)
c1ccc(CCc2nc(-c3ccccc3)no2)cc1	none (no result: SF-1 act, JNK3 inh, ROCK2 inh, PKA kinase inh, RORA act)
CCN(CC)S(=O)(=O)c1cccc(C(=O)OCc2cc(=O)n3nc(C)sc3n2)c1	none (no result: mHtt clearance)
Cc1ccccc1NC(=O)Nc1ccccc1C(=O)NCc1ccccc1	none (no result: SF-1 act, JNK3 inh, ROCK2 inh, PKA kinase inh, RORA act)
Cc1cc(C(=O)CSc2nncs2)c(C)n1-c1ccc2c(c1)OCO2	SF-1 act 69 (no result: mHtt clearance)
CCC1S/C(=C(\C#N)C(=O)NCc2ccco2)N(c2ccc(F)cc2)C1=O (stereo unspecified)	none
CCCn1c(NC(=O)c2cccc(S(=O)(=O)N3CCCC3)c2)nc2ccccc21	ROCK2 inh 32 (no result: mHtt clearance)
CC(C)c1ccc(C(=O)CSc2ncn[nH]2)cc1	SF-1 act 53.0, RORA act 53.4 (no result: mHtt clearance)
O=C(Nc1nc2ccccc2n1CCN1CCCC1)c1ccc(Cl)cc1	SF-1 act 55, RORA act 99 (no result: mHtt clearance)
COc1cc2cc(CN(Cc3cccnc3)C(=O)NCc3ccccc3)c(=O)[nH]c2cc1OC	none
Cc1ccc(CCNC(=O)c2nnn(-c3cc(C)cc(C)c3)c2N)cc1	none
Nc1c(C(=O)Nc2ccc3c(c2)OCCO3)nnn1CCc1ccccc1	SF-1 act 92, RORA act 142
O=C(c1cc2c(s1)-c1ccccc1OC2)N1CCN(c2ccccc2)CC1	none (no result: SF-1 act, JNK3 inh, ROCK2 inh, PKA kinase inh, RORA act)
Cc1cc(C)c(C)c(/C=C(/C#N)C(N)=S)c1C	mHtt clearance 77.1 (no result: SF-1 act, JNK3 inh, ROCK2 inh, PKA kinase inh, RORA act)
COc1cccc(C(=O)Nc2ccc(N(C)C)cc2)c1OC	SF-1 act 50.3 (no result: mHtt clearance)
COc1cc(OC)cc(C(=O)Nc2ccc(-n3cnnn3)c(C)c2)c1	SF-1 act 54.1, RORA act 50.1
COC(=O)c1ccccc1NC(=O)NCc1ccccn1	none (no result: mHtt clearance)
CCCCc1c(O)c2ccccc2[nH]c1=O	none
COC(=O)c1sc(NC(=O)c2cc3c(s2)CCCC3)nc1C	none
Cc1cccc(-n2nnc(C(=O)Nc3ccc(F)cc3)c2N)c1	SF-1 act 100, RORA act 82
Cc1nc2cc(Cl)c(Cl)cc2nc1C	SF-1 act 63.7, RORA act 88.8 (no result: mHtt clearance)
Cc1cccc(NC(=O)c2sc3nc(-c4ccccc4)cn3c2C)n1	none (no result: mHtt clearance)
CN(C)c1ccc(NC(=O)Nc2ccc3snnc3c2)cc1	RORA act 56.0 (no result: mHtt clearance)
O=C1C(=O)N(CCCN2CCOCC2)C(c2cccs2)/C1=C(/O)c1ccc2c(c1)OCO2 (stereo unspecified)	none (no result: JNK3 inh, ROCK2 inh)
O=C(Nc1ccc(N2CCOCC2)cc1)c1cc2ccccc2o1	RORA act 74 (no result: mHtt clearance)
CC(C)CNC(=O)C(=O)N/N=C/c1cccs1	none (no result: SF-1 act, JNK3 inh, ROCK2 inh, PKA kinase inh, RORA act)
Nc1nnc(-c2cc3ccccc3oc2=O)s1	SF-1 act 54.8
O=C(CN1CCOCC1)Nc1ccc(-c2nc3ccccc3[nH]2)cc1	SF-1 act 52 (no result: mHtt clearance)
c1ccc2c(c1)NC1(CCCC1)n1c-2nc2ccccc21	SF-1 act 59.3
CCOc1ccccc1C1CC(c2ccc(Br)cc2)Nc2nc(N)nn21 (stereo unspecified)	none
O=S(=O)(c1ccc(Cl)c(C(F)(F)F)c1)N1CCN(CC(O)COCC2CCCO2)CC1 (stereo unspecified)	none (no result: mHtt clearance)
CCCCc1cc(O)c(CCCC)c(O)c1	RORA act 49.9
c1c2c(cc3sc(N4CCOCC4)nc13)OCCO2	none
O=c1cc(-c2c(F)c(F)c(F)c(F)c2F)oc2c(F)c(F)c(F)c(F)c12	none (no result: JNK3 inh, ROCK2 inh, mHtt clearance)
Cc1cc2ncn(S(=O)(=O)N3CCOCC3)c2cc1C	mHtt clearance 70.5
CC(C)Cn1c(SCc2nnc(-c3cccs3)o2)nc(O)cc1=O	none (no result: mHtt clearance)
Cc1cnc(C(=O)Nc2nnc(C(C)C)s2)cn1	SF-1 act 68.5
O=C(NCCN1CCOCC1)c1cc2ccccc2o1	none (no result: JNK3 inh, ROCK2 inh, mHtt clearance)
O=C(c1cc(-c2cccs2)on1)N1CCOCC1	RORA act 50.9 (no result: mHtt clearance)
COc1ccc(NC(=O)CCCn2c(=O)[nH]c3ccccc3c2=O)cc1	none
CC(C)Cc1cc(C(=O)Nc2cc(C(F)(F)F)ccc2Cl)no1	none (no result: SF-1 act, JNK3 inh, ROCK2 inh, PKA kinase inh, RORA act)
O=C(c1cc2c(s1)-c1ccccc1OC2)N1CCCC1	RORA act 83.8
COc1ccc(-n2c3c(cc(C(=O)Nc4ccc5c(c4)C(=O)NC5=O)c2=O)C(=O)CCC3)cc1	none (no result: mHtt clearance)
CCCc1nnc(SCC(=O)N2C(C)CCCC2C)n1CC1CCCO1 (stereo unspecified)	none (no result: SF-1 act, JNK3 inh, ROCK2 inh, PKA kinase inh, RORA act)
O=C(Nc1cccc(-c2cnc3ccccc3n2)c1)c1ccco1	SF-1 act 55.1, RORA act 60.7
